Experiment [1] addresses T1, 3-hydroxy-3-methylglutaryl-coenzyme A reductase (Rattus norvegicus, UniProt P51639).
T1 sequence (P51639 whole entry): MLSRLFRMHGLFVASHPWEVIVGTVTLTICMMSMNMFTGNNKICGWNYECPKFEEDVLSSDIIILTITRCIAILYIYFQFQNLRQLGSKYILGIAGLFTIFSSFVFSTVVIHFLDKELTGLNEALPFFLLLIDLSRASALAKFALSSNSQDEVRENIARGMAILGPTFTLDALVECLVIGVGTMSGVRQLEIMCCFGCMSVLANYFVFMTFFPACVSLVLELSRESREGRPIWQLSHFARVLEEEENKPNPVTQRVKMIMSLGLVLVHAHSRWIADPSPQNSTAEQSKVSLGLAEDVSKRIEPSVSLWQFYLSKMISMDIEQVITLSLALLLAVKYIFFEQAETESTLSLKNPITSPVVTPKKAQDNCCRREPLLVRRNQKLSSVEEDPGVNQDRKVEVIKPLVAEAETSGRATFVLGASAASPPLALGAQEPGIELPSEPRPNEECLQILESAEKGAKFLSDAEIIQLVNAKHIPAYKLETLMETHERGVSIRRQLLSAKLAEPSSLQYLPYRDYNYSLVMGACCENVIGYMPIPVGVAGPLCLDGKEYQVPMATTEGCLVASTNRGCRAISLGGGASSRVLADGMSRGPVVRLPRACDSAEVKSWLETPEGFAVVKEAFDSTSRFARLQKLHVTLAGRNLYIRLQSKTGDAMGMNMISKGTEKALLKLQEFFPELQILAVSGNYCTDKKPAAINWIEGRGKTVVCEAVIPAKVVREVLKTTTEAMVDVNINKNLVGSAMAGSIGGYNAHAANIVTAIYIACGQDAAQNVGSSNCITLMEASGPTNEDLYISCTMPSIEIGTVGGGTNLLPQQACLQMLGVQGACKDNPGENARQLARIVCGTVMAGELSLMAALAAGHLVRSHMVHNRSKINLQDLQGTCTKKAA
Description: In vitro inhibitory activity against rat liver HMG-CoA reductase enzyme.

Experiment [2] in a line: The relative potency by comparing its IC50 value with that of mevastatin. A digest of the protocol:
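Compounds were tested in salt form for intrinsic inhibition of HMG-CoA reductase. Mevastatin (compactin) was run alongside in the same test and set to a relative potency of 100. Each compound's relative potency was derived by comparing its IC50 with that of mevastatin.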

From ChEMBL document CHEMBL1125180, “3-Hydroxy-3-methylglutaryl-coenzyme A reductase inhibitors. 8. Side chain ether analogues of lovastatin” (J Med Chem, 1991) come the findings set out here.

Broadly, the IC50 is the concentration at which inhibition is half-maximal. Low readings indicate inhibition by little substance, high ones a need for much substance. Regarding `C[C@H]1C=C2C=C[C@H](C)[C@H](CCC3C[C@@H](O)CC(=O)O3)[C@H]2[C@@H](OCc2ccc(Cl)cc2)C1` (some centres not stated), in experiment [1], half-maximal inhibition (IC50) required 170 nM. Besides, the Relative potency in experiment [2] came to 8.5.
On the same counts, the results for `C=CCO[C@H]1C[C@@H](C)C=C2C=C[C@H](C)[C@H](CCC3C[C@@H](O)CC(=O)O3)[C@H]21` (some centres not stated) are 370 nM and 1.5.
With `C[C@H]1C=C2C=C[C@H](C)[C@H](CC[C@@H]3C[C@@H](O)CC(=O)O3)[C@H]2[C@@H](OC(=O)Cc2ccccc2)C1`, the Relative potency in experiment [2] was 29.
Compound `CO[C@H]1C[C@@H](C)C=C2C=C[C@H](C)[C@H](CCC3C[C@@H](O)CC(=O)O3)[C@H]21` (some centres not stated) returned a half-inhibitory concentration (IC50) in experiment [1] of 2810 nM. In experiment [2], this compound displayed a Relative potency of 0.2.
`C[C@H]1C=C2C=C[C@H](C)[C@H](CCC3C[C@@H](O)CC(=O)O3)[C@H]2[C@@H](OCc2ccccc2)C1` (some centres not stated) had an IC50 in experiment [1] of 27 nM. The compound further displayed a Relative potency in experiment [2] of 20.
On the same counts, the results for `CC(=O)O[C@H]1C[C@@H](C)C=C2C=C[C@H](C)[C@H](CCC3C[C@@H](O)CC(=O)O3)[C@H]21` (some centres not stated) are 269 nM and 2.1.
On the same counts, the results for `C=CCC(=O)O[C@H]1C[C@@H](C)C=C2C=C[C@H](C)[C@H](CCC3C[C@@H](O)CC(=O)O3)[C@H]21` (some centres not stated) are 2.9 nM and 187.
On the same counts, the results for `C[C@H]1C=C2C=C[C@H](C)[C@H](CCC3C[C@@H](O)CC(=O)O3)[C@H]2[C@@H](OCc2ccc(F)cc2)C1` (some centres not stated) are 4.7 nM and 119.
`C=C(C)CO[C@H]1C[C@@H](C)C=C2C=C[C@H](C)[C@H](CCC3C[C@@H](O)CC(=O)O3)[C@H]21` (some centres not stated) returned an IC50 in experiment [1] of 360 nM. Moreover, the Relative potency in experiment [2] was 1.5.
